In ChEMBL document CHEMBL1133980, “New inhibitors of the thioredoxin-thioredoxin reductase system based on a naphthoquinone spiroketal natural product lead” (Bioorg Med Chem Lett, 2001):

Legend:
MDA-MB-231 = assay: Ability to inhibit the growth of MDA-MB-231 cell line; format: functional, cell-based; conditions: Homo sapiens
How it was run: (§1)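 MCF-7 (ER+, p53 replete) and MDA-MB-231 (ER−, p53 deficient) human breast cancer cells were seeded at 4000/well and left to attach overnight. They were then exposed to compound (0.1–30 μM) or 0.1% DMSO vehicle for 72 h. Medium was changed to serum-free medium with 0.1% MTT, incubated 3 h in the dark, and cell number read at 540 nm.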

MCF7 = assay: Ability to inhibit the growth of MCF-7 cell line; format: functional, cell-based; conditions: Homo sapiens; how it was run: as §1
Thioredoxin reductase [1] = biological target: T1, Thioredoxin reductase (Homo sapiens, UniProt Q16881+Q9NNW7+Q86VQ6); assay: Inhibition of thioredoxin-1/thioredoxin reductase system; format: functional
How it was run: (§2)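 Insulin reduction by human placental TrxR plus recombinant human Trx-1 (final 1.0 μM TrxR, 0.8 μM Trx-1) in 100 mM HEPES pH 7.2, 5 mM EDTA with 1 mM NADPH and 2.5 mg/mL bovine insulin, 30 min, 37 °C. Stopped with 6 M guanidine-HCl/Tris pH 8.0/10 mM DTNB; A405 read. IC50 from five concentrations (0.1–50 μM).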

[2] = Compound was tested for its ability to inhibit thioredoxin-1/thioredoxin reductase system; design: species or system Homo sapiens; how it was run: as §2
Thioredoxin reductase [3] = biological target: T1, Thioredoxin reductase; assay: Inhibition of thioredoxin reductase; format: protein assay
How it was run: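 Human placental TrxR (final 1.0 μM) in HEPES pH 7.2/EDTA buffer was added to diluted compound. Reaction started with NADPH (final 1 mM) and DTNB (final 10 mM) at 37 °C. A405 for DTNB reduction read every 10 s and initial rates taken. IC50 from five concentrations (0.1–50 μM).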

Compound	IC50 (MDA-MB-231)	IC50 (MCF7)	IC50 (Thioredoxin reductase [1])	IC50 [2]	IC50 (Thioredoxin reductase [3])
CC(C)=CCOc1cccc2c1C(=O)C=CC21Oc2cccc3cccc(c23)O1	3.6 µM	2 µM	> 50 µM	–	–
O=C1C=CC2(Oc3cccc4cccc(c34)O2)c2cccc(OC/C=C/c3ccccc3)c21	7.5 µM	7.9 µM	> 50 µM	–	–
CC(C)=CCC/C(C)=C/COc1cccc2c1C(=O)C=CC21Oc2cccc3cccc(c23)O1	2 µM	4.6 µM	–	> 50 µM	–
C=CCOc1cccc2c1C(=O)C=CC21Oc2cccc3cccc(c23)O1	2.7 µM	2 µM	23.2 µM	–	> 50 µM
O=C1C=CC2(Oc3cccc4cccc(c34)O2)c2cccc(OCc3ccc(Cl)cc3)c21	8 µM	> 10 µM	> 50 µM	–	> 50 µM
O=C1C=CC2(Oc3cccc4cccc(c34)O2)c2cccc(OCCc3ccccc3)c21	4.6 µM	3.9 µM	> 50 µM	–	–
O=C1C=CC2(Oc3cccc4cccc(c34)O2)c2cccc(OCc3cccnc3)c21	1.4 µM	1.5 µM	> 50 µM	–	> 50 µM
CC/C=C/CCOc1cccc2c1C(=O)C=CC21Oc2cccc3cccc(c23)O1	9.2 µM	> 30 µM	> 50 µM	–	–
O=C1C=CC2(Oc3cccc4cccc(c34)O2)C23OC12CCCC3=O (configuration not stated)	3.4 µM	1.3 µM	44 µM	–	–
O=C1CCCC2=C1C1(Oc3cccc4cccc(c34)O1)C1OC1C2=O (configuration not stated)	23 µM	4.6 µM	12.2 µM	–	–
O=C1C=CC2(Oc3cccc4cccc(c34)O2)c2cccc(OCc3ccc(Br)cc3)c21	9.3 µM	> 10 µM	> 50 µM	–	> 50 µM
COc1ccc(COc2cccc3c2C(=O)C=CC32Oc3cccc4cccc(c34)O2)cc1	2.2 µM	0.7 µM	> 50 µM	–	> 50 µM
C/C=C/COc1cccc2c1C(=O)C=CC21Oc2cccc3cccc(c23)O1	2.9 µM	1.3 µM	> 50 µM	–	–
O=C1C=CC2(Oc3cccc4cccc(c34)O2)c2cccc(OCc3ccoc3)c21	2 µM	2 µM	23.2 µM	–	> 50 µM
O=C1[C@@H]2O[C@@H]2C2(Oc3cccc4cccc(c34)O2)[C@@]23O[C@@]12CCCC3=O	8.2 µM	4.6 µM	> 50 µM	–	–
O=C1C=CC2(Oc3cccc4cccc(c34)O2)c2cccc(OCc3ccncc3)c21	7.3 µM	8 µM	> 50 µM	–	> 50 µM
C#CCOc1cccc2c1C(=O)C=CC21Oc2cccc3cccc(c23)O1	4.7 µM	4.3 µM	13.4 µM	–	> 50 µM
O=C1C=CC2(Oc3cccc4cccc(c34)O2)c2cccc(OCc3ccco3)c21	2.5 µM	1.1 µM	> 50 µM	–	–

Compound	IC50 (MDA-MB-231)	IC50 (MCF7)	IC50 (Thioredoxin reductase [1])	IC50 [2]	IC50 (Thioredoxin reductase [3])
O=C1[C@@H]2O[C@@H]2C2(Oc3cccc4cccc(c34)O2)[C@]23O[C@]12CCCC3=O	2.9 µM	2.8 µM	13.5 µM	–	–
CCCCCCOc1cccc2c1C(=O)C=CC21Oc2cccc3cccc(c23)O1	13.6 µM	13.4 µM	> 50 µM	–	–
O=C1C=CC2(Oc3cccc4cccc(c34)O2)c2cccc(OCc3ccc(-c4cccc(C(F)(F)F)c4)o3)c21	5.2 µM	5.5 µM	42.4 µM	–	> 50 µM
O=C1C=CC2(Oc3cccc4cccc(c34)O2)c2cccc(OCc3ccc(-c4ccccc4C(F)(F)F)o3)c21	4.9 µM	5 µM	> 50 µM	–	> 50 µM
O=C1C=CC2(Oc3cccc4cccc(c34)O2)c2cccc(OCc3ccc(-c4ccccc4Cl)o3)c21	> 10 µM	> 10 µM	> 50 µM	–	> 50 µM
O=C1C=CC2(Oc3cccc4cccc(c34)O2)c2cccc(OCc3ccccn3)c21	2.8 µM	2 µM	41.8 µM	–	> 50 µM
C/C=C(/C)COc1cccc2c1C(=O)C=CC21Oc2cccc3cccc(c23)O1	4.5 µM	1.9 µM	> 50 µM	–	–
COc1cccc(COc2cccc3c2C(=O)C=CC32Oc3cccc4cccc(c34)O2)c1	2.7 µM	2.3 µM	> 50 µM	–	–
O=C1C=C[C@H](O)[C@@]23O[C@@]12C1(Oc2cccc4cccc(c24)O1)[C@@H]1O[C@@H]1[C@@H]3O	2 µM	1.5 µM	4.5 µM	–	13.5 µM
O=C1C=CC2(Oc3cccc4cccc(c34)O2)c2cccc(OCc3ccc(-c4ccc(Br)cc4)o3)c21	7.8 µM	5.7 µM	10.2 µM	–	20.1 µM
O=C1C=CC2(Oc3cccc4cccc(c34)O2)c2cccc(O)c21	2.4 µM	1 µM	0.35 µM	–	12 µM
C=C(C)COc1cccc2c1C(=O)C=CC21Oc2cccc3cccc(c23)O1	8.2 µM	7.8 µM	4.8 µM	–	> 50 µM
O=C1C=CC2(Oc3cccc4cccc(c34)O2)C2=C1[C@@H](O)C1C3C=CC(C3)C1[C@H]2O (some centres not stated)	2.1 µM	1.3 µM	8 µM	–	–
O=C1C=CC2(Oc3cccc4cccc(c34)O2)C2=C1CCCC2=O	6.4 µM	3.8 µM	2.1 µM	–	–
O=C1C=CC2(OCCO2)c2cccc(O)c21	4.3 µM	4.2 µM	3.4 µM	–	8.8 µM
C/C=C(\C)COc1cccc2c1C(=O)C=CC21Oc2cccc3cccc(c23)O1	5.3 µM	4.3 µM	> 50 µM	–	–
COc1cccc2c1C(=O)C=CC21OCCCO1	5 µM	4.4 µM	40.2 µM	–	> 50 µM
O=C1C=CC2(Oc3cccc4cccc(c34)O2)c2cccc(OCc3ccc(-c4cccc(Cl)c4)o3)c21	> 10 µM	> 10 µM	> 50 µM	–	> 50 µM
